Reference: PMC11208914 (Biochemistry and Biophysics Reports, 2024)
Entries after “also recorded” stand apart in the source; their conditions may differ. Where two headings read alike, the source gives them in different places.

Key:
[1] = tested on: HMC3 cells; assay: CellTiter-Glo cell viability test, HMC3 cells; assay type: cell-based; conditions: Fig. 2; for cytotoxic effect on HMC3 cells at 100 μg/ml: about 100 μg/ml
Summary of the method: (§1)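 HMC3 or HeLa cells were grown in DMEM with L-glutamine, 10 % FCS and 1 % penicillin/streptomycin, then seeded at 10^4 cells/well. Peptide in ½ dilutions (100 to 1.5 μg/ml) was added for 2 h at 37 °C and 5 % CO2. Medium was then replaced with DMEM/10 % FCS for 24 h, with untreated cells as control. ATP was read by CellTiter-Glo luminescence, in triplicate.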

[2] = tested on: ZIKV PF13; assay type: cell-based, Zika virus; conditions: FACS; for reduction in infection: virus treated before infection of HMC3 cells
Summary of the method: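 HMC3 cells were seeded at 4.10^4 cells/well the day before. ZIKV PF13 (MOI 1.5) was preincubated with ½ dilutions of peptide (50 to 3 μg/ml) for 1 h at 37 °C, then added to cells for 1.5 h at 37 °C before medium replacement; duplicates. Trypsinized cells were fixed and permeabilized (30 min, 4 °C), stained with 4G2 anti-envelope antibody (1/500) and Alexa488 secondary (1/1000), then analysed by flow cytometry.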

[3] = tested on: HeLa cells; assay: CellTiter-Glo cell viability test, HeLa cells; assay type: cell-based
Summary of the method: as §1

Sequence	cytotoxic effect on HMC3 cells at 100 μg/ml [1]	effect on ZIKV PF13 infection ([2]; non-cytotoxic concentrations 50 to 3 μg/ml, HMC3 cells)	cytotoxicity to HeLa cells ([3]; even at high concentrations, Fig. 3)	concentration at which the peptide remained non-toxic to HMC3 cells [1]	reduction in infection ([2]; 6.25 μg/ml)	viability of HeLa cells at 100 μg/ml [3]	concentration at which the peptide exhibits cytotoxicity to HeLa cells ([3]; Fig. 3)	reduction in infection ([2]; 3 μg/ml)
GLKKKIKEVGKEAAKAAAKAAGKAALGAVSEAV [K3K4B2]	no cytotoxic effects	increased the infection	non-cytotoxic; also recorded: did not exhibit any toxic effects	–	–	–	–	–
ALWKTLLKKVLKAAAKAALKAVLVGAKA [K4K20K27S4]	exhibited cytotoxicity	–	–	about 12.5 μg/ml	Approximately 90%	18%	50 µg/mL	–
ALWKTLLKKVLKAAAKAALKAVLVGANA [K4K20S4]	exhibited cytotoxicity	–	–	about 12.5 μg/ml	–	approximately 1%	around 25 μg/ml	Approximately 90%
